Bioassay records: PubChem BioAssay, Broad Institute
Most compounds without a hit are left out; they make up all but 3.5% or so of the library.
ERAP1 inh: ERAP1 (human) enzyme inhibition | inhibition, % at 10.7 µM | recombinant ERAP1, Leu-AMC fluorescence, 60 min | Q9NZ08 | AID 652197 | 0.15% of 340,000 active;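 active = mean replicate inhibition of at least 30%, or all replicates individually reaching that 30% level; inactive = mean below 30% and not every replicate reaching it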
Cneo AK release: causes C. neoformans cell lysis. adenylate kinase release luminescence, 4 h; normalised: neutral wells 0, clomiphene wells 100. lysis activity, % at 15 µM. 0.2% of 360,000 active;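 active = mean lysis activity across replicates of at least 80%, whatever share of replicates individually reach that level; inactive = mean lysis activity below 80%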
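Material: C. neoformans cells | Amount: Yeast cell density of 5 × 10^6 cells/mL | Medium: Fresh YPD growth medium | Dosing: Single dose | Times: Static 4 h at 37 °C with compound, 1 h detection | Detection: AK luminescence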
Wnt bcat act: Wnt/beta-catenin pathway activation | Wnt/beta-catenin reporter cell assay, activator, plate reader | activation, % at 9.35 µM | 1.2% of 300,000 active | AID 743398; in the data active = activation above about 30%, passing the limit was not always enough; inconclusive = no clear call, values can overlap the other calls
esBAF inh: blocks esBAF chromatin remodeling in mouse ES cells; Bmi1-luciferase knock-in reporter, 24 h; 100% = twice the neutral-well signal; reporter increase, % at 12.5 µM; 2% of 350,000 active; in the data active = activation above about 40%; inconclusive = no clear call, values can overlap the other calls;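 also: a rise in the Bmi1 reporter signal indicates esBAF inhibition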
Env fusion inh: blocks HIV Env-driven cell-cell fusion; inhibition, % at 12.3 µM; HeLa-JRFL Env/CEM21 cell fusion, luciferase; 1.1% of 360,000 active; AID 651610;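 active = mean replicate inhibition score of at least 50 and every replicate individually at or above 50; inconclusive = only one of the two criteria met; inactive = mean below 50 and not all replicates reaching 50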
MITF TRPM1 HTS: increases MITF-driven TRPM1 promoter luciferase signal. 0.75% of 300,000 active. activation, % at 12.5 µM. SK-MEL-5 TRPM1-promoter luciferase, 24 h; % of positive control, neutral wells = 0. AID 588334;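 active = mean activation of at least 80% with every replicate also reaching 80%; inconclusive = mean reaches 80% but some replicate falls short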
Each line names hits and unclear results; the compound was inactive in the other large screens; [ ] = another dose, or the depositor's remark.

O=c1c2ccccc2oc2c1ccc1ccccc12	esBAF inh 72, MITF TRPM1 HTS 90 (no result: ERAP1 inh, Wnt bcat act, Env fusion inh)
CCOc1cc(-c2cn(S(=O)(=O)c3cccc4nsnc34)nc2N)cc(OCC)c1OCC	Env fusion inh 65.9 (no result: ERAP1 inh, Wnt bcat act)
Cc1cccc(N=c2oc3cc(O)ccc3cc2C(N)=O)c1	Wnt bcat act 40.1, esBAF inh 57.8 (no result: ERAP1 inh)
CC1=C(C(=O)OCc2ccc3c(c2)OCO3)C(c2ccc(Cl)cc2)NC(=O)N1 (stereo unspecified)	none (no result: Env fusion inh)
O=C(COC(=O)c1cccc(F)c1)Nc1ccc2c(c1)OCCO2	Wnt bcat act 32 (no result: Env fusion inh)
C=CCNc1nc(-c2ccc(OC)cc2OC)cs1	esBAF inh 54.7 (no result: ERAP1 inh, Wnt bcat act)
S=C(Nc1ccccc1)Nc1ccc2cn[nH]c2c1	Wnt bcat act 33 (no result: Cneo AK release)
COc1ccc(NC(=O)C2Cc3c(-c4ccccc4Oc4ccccc4)ccnc3O2)cc1OC (stereo unspecified)	Env fusion inh 67 (no result: MITF TRPM1 HTS)
COc1ccc2c3c([nH]c2c1)[C@H](CO)N(C(=O)Nc1ccccc1F)CC31CN(C(=O)c2ccccc2F)C1	none (no result: Cneo AK release, Wnt bcat act, esBAF inh, Env fusion inh, MITF TRPM1 HTS)
NNC(=O)c1ccc(COc2ccc3ccccc3c2)o1	Wnt bcat act inconclusive (no result: Cneo AK release, esBAF inh)
Cc1cc2c3c(c1C)C1(C(=O)N3C(C)(C)CC2C)C(C#N)=C(N)Oc2cc(O)ccc21 (stereo unspecified)	Env fusion inh 61.9 (no result: ERAP1 inh)
Cn1cc(CNCc2cn[nH]c2-c2ccc(F)cc2)c(-c2ccc3c(c2)OCCO3)n1	Wnt bcat act 36.9 (no result: Cneo AK release, esBAF inh)
Cc1ccc(C(=O)CSc2nnc(N)s2)c(C)c1	esBAF inh 60.7, MITF TRPM1 HTS 87.4
C[C@H](CO)N1C[C@H](C)[C@H](CN(C)C(=O)Nc2ccc3c(c2)OCO3)Oc2ncc(C#CC(C)(C)O)cc2C1=O	Cneo AK release 113.0 (no result: Wnt bcat act, MITF TRPM1 HTS)
O=C(Nc1ccc(Br)cn1)c1ccc(Br)s1	Wnt bcat act 38
CC(=O)c1ccc(NC(=O)CCc2c(C)nc3ncnn3c2C)cc1	esBAF inh 48 (no result: ERAP1 inh)
CCCN(C)C[C@@H]1OCCCC[C@@H](C)Oc2ccc(NC(=O)NC(C)C)cc2C(=O)N([C@H](C)CO)C[C@@H]1C	none (no result: Wnt bcat act, esBAF inh, MITF TRPM1 HTS)
O=C1[C@H]2[C@@H](c3ccc(F)cc3)N3C(=O)N(c4cccc(Cl)c4)C(=O)[C@@]3(Cc3ccccc3)[C@H]2C(=O)N1C1CCCCC1	none (no result: ERAP1 inh)
O=C1C(=O)N(CCN2CCOCC2)C(c2ccccn2)/C1=C(/O)c1ccc(F)cc1 (stereo unspecified)	none (no result: ERAP1 inh, esBAF inh)
CCN1/C(=C/C=C/C=C/C=C/c2sc3ccccc3[n+]2CC)Sc2ccccc21	ERAP1 inh 30.6
NC(=O)C1CC(=O)N(c2ccc(OCC(=O)Nc3ccccc3F)cc2)C1 (stereo unspecified)	Wnt bcat act 34 (no result: Env fusion inh)
O=C1[C@H]2[C@@H](c3ccc(Cl)cc3)N3C(=O)N(c4cccc(Br)c4)C(=O)[C@@]3(Cc3ccc(Cl)cc3)[C@H]2C(=O)N1C1CCCCC1	Env fusion inh 82.5
O=C(COC(=O)c1ccccc1F)Nc1ccc2c(c1)OCCO2	Wnt bcat act 41
Cc1noc(C)c1NC(=O)N(C)C[C@H]1OCCCC[C@@H](C)Oc2ccc(NS(=O)(=O)c3ccc(Cl)cc3)cc2C(=O)N([C@H](C)CO)C[C@H]1C	none (no result: Wnt bcat act, MITF TRPM1 HTS)
COc1cc(C(N)=O)ccc1OCc1ccccc1	none (no result: ERAP1 inh)
C[C@@H]1CCCCO[C@H](CN(C)C(=O)c2ccccc2)[C@H](C)CN([C@@H](C)CO)C(=O)c2cc(NS(=O)(=O)c3cccs3)ccc2O1	none (no result: Wnt bcat act, MITF TRPM1 HTS)
Cc1cc(C(=O)Nc2ccc(Br)cn2)sc1C	Wnt bcat act 54 (no result: Env fusion inh, MITF TRPM1 HTS)
CC1C(=O)N(Cc2cn(CCC3OCCCO3)nn2)CCS(=O)(=O)N1Cc1ccc(-c2ccc(Cl)c(Cl)c2)cc1 (stereo unspecified)	Env fusion inh 64.1 (no result: MITF TRPM1 HTS)
O=C(NCC[C@H]1CC[C@H](NC(=O)C2CC2)[C@@H](CO)O1)c1cnccn1	none (no result: Wnt bcat act, MITF TRPM1 HTS)
COc1ccc(NC(=O)N(C)C[C@@H]2Oc3ccc(NC(=O)Cc4ccccc4)cc3CC(=O)N([C@H](C)CO)C[C@H]2C)cc1	none (no result: Wnt bcat act, MITF TRPM1 HTS)
COCCCn1c(C(=O)Nc2ccc3c(c2)OCO3)cc2c(=O)n3ccccc3nc21	none
O=C(Nc1ccc(F)cc1F)Nc1sccc1-c1nc2ccccc2s1	none (no result: Cneo AK release, MITF TRPM1 HTS)
C[C@H](CO)N1C[C@H](C)[C@H](CN(C)Cc2ccccc2)OCCCC[C@H](C)Oc2ccc(NC(=O)Nc3ccc(C(F)(F)F)cc3)cc2C1=O	Env fusion inh 65.5[16.7 µM] (no result: Wnt bcat act, MITF TRPM1 HTS)
COc1ccc2c3c([nH]c2c1)[C@@H](CO)N(C(=O)Cc1ccccn1)CC31CCN(Cc2ccccn2)CC1	none (no result: Cneo AK release, Wnt bcat act, esBAF inh, Env fusion inh, MITF TRPM1 HTS)
COc1ccc(NC(=O)N[C@@H]2CC[C@H](CCn3cc(-c4ccccn4)nn3)O[C@@H]2CO)cc1	none (no result: Wnt bcat act, MITF TRPM1 HTS)
COc1ccc(NC(=O)Nc2ccc3c(c2)CC(=O)N([C@H](C)CO)C[C@H](C)[C@@H](CN(C)C(=O)Nc2ccc(OC)cc2)O3)cc1	none (no result: Wnt bcat act, MITF TRPM1 HTS)
